According to ChEMBL document CHEMBL5038619, “Interfering with the Tumor-Immune Interface: Making Way for Triazine-Based Small Molecules as Novel PD-L1 Inhibitors” (J Med Chem, 2021):
Calls of active or inactive are those of the source. The calls are words filed in the database; no cut-off is given here.

Columns and labels:
[1] = molecular target: T1, Programmed cell death protein 1/Programmed cell death 1 ligand 1 (Homo sapiens, UniProt Q9NZQ7); experiment: Inhibition of human recombinant PD-1/PDL-1 interaction measured by HTRF assay; assay type: protein-complex assay
T1 sequence (Q15116 whole entry): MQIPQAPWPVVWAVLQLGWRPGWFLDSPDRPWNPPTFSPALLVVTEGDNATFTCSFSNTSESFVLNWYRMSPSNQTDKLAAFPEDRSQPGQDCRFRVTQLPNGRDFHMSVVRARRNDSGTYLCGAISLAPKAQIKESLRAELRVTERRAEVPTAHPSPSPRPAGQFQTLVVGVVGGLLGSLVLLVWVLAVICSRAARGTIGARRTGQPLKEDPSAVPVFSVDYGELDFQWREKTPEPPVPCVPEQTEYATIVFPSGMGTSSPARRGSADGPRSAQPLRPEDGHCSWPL
T1 sequence (Q9NZQ7 whole entry): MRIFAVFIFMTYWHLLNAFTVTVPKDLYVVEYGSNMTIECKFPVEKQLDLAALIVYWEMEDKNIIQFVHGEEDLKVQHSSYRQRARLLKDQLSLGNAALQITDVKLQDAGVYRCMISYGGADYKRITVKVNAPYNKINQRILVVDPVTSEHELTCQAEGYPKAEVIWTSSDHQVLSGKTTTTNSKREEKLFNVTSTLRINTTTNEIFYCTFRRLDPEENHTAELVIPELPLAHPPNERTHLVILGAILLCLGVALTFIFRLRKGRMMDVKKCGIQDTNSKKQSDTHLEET

HCC827 [2] = experiment: Cytotoxicity against human HCC827 cells assessed as reduction in cell viability at 10 uM for 48 hrs by CCK-8 assay; assay type: toxicity, cell-based; details: hcc827, 48 h
Summary of the method: (§1)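 Cells were seeded at 1×10^4/well in triplicate and exposed to 0.1–100 μM compound with DMSO held at 0.02% in all wells. Untreated wells served as reference. After 24 or 48 h at 37 °C, 5% CO2, viability was read by CCK-8 at 450 nm (reference 600 nm). Results are percent survival versus untreated, mean ± SD of three independent experiments in triplicate.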

PC-9 [3] = experiment: Immunomodulatory activity in human PC9 cells expressing PD-L1 co-cultured stimulated PMBC cells assessed as reduction in cell viability at 1 uM for 48 hr by CCK8 assay; assay type: functional, cell-based
Summary of the method: (§2)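 PC9 or HCC827 cells were co-cultured 48 h with PBMCs, treated with 1 μM compound and stimulated 1 h later with anti-CD3/anti-CD28 (1 μg/mL each). PBMCs were then removed by PBS washes and viability of the remaining cancer cells was read by CCK-8. Results are percent survival versus untreated, mean ± SD of three independent experiments in triplicate.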

HaCaT [4] = experiment: Cytotoxicity against human HaCaT cells assessed as reduction in cell viability at 10 uM for 24 hrs by CCK-8 assay; assay type: toxicity, cell-based; summary of the method: as §1
[5] = molecular target: Programmed cell death 1 ligand 1 (Homo sapiens) (UniProt Q9NZQ7); details: dose 32.0 µM
Sequence of Programmed cell death 1 ligand 1 (Homo sapiens) (Q9NZQ7 whole entry): as above

[6] = Cytotoxicity against human PBMC cells assessed as reduction in cell viability at 10 uM for 48 hrs by CCK-8 assay; assay type: toxicity, cell-based; summary of the method: as §1
HCC827 [7] = experiment: Immunomodulatory activity in human HCC827 cells expressing PD-L1 co-cultured stimulated PMBC cells assessed as IFN-gamma release level at 1 uM measured after 48 hr by ELISA; assay type: functional, cell-based
Summary of the method: (§3)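 Co-culture: PC9 or HCC827 cells (2×10^5/well) plus 2×10^6 PBMCs, 1 μM compound, then anti-CD3/anti-CD28 TransAct (1 μg/mL each) 1 h later. After 48 h, IFN-γ in the medium was measured by sandwich ELISA (450 nm). Values are mean ± SD of three independent experiments in triplicate; two-sided t-test.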

[8] = Cytotoxicity against human PBMC cells assessed as reduction in cell viability at 100 uM for 48 hrs by CCK-8 assay; assay type: toxicity, cell-based; summary of the method: as §1
HCC827 [9] = experiment: Cytotoxicity against human HCC827 cells assessed as reduction in cell viability at 100 uM for 24 hrs by CCK-8 assay; assay type: toxicity, cell-based; details: hcc827, 24 h; summary of the method: as §1
PC-9 [10] = experiment: Cytotoxicity against human PC-9 cells assessed as reduction in cell viability at 10 uM for 48 hrs by CCK-8 assay; assay type: toxicity, cell-based; details: pc-9, 48 h; summary of the method: as §1
HCC827 [11] = experiment: Immunomodulatory activity in human HCC827 cells expressing PD-L1 co-cultured stimulated PMBC cells assessed as reduction in cell viability at 1 uM for 48 hr by CCK8 assay; assay type: functional, cell-based; summary of the method: as §2
PC-9 [12] = experiment: Cytotoxicity against human PC-9 cells assessed as reduction in cell viability at 100 uM for 24 hrs by CCK-8 assay; assay type: toxicity, cell-based; details: pc-9, 24 h; summary of the method: as §1
HCC827 [13] = experiment: Immunomodulatory activity in human HCC827 cells expressing PD-L1 assessed as morphological changes at 1 uM measured after 48 hrs by phase-contrast microscopy; assay type: functional, cell-based
HCC827 [14] = experiment: Immunomodulatory activity in human HCC827 cells expressing PD-L1 co-cultured stimulated PMBC cells assessed as induction of apoptosis at 1 uM for 48 hr by Annexin V-FITC and propidium iodide based flow cytometry; assay type: functional, cell-based
Summary of the method: (§4)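 In the same PBMC/cancer-cell co-culture (1 μM compound for 1 h before TransAct anti-CD3/CD28 stimulation, 1 μg/mL each), cells were harvested after 48 h. They were stained with annexin V-FITC/PI and analysed by flow cytometry. Results are mean fraction of annexin V+ cells ± SD, three independent experiments.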

HCC827 [15] = experiment: Cytotoxicity against human HCC827 cells assessed as reduction in cell viability at 100 uM for 48 hrs by CCK-8 assay; assay type: functional, cell-based; summary of the method: as §1
PC-9 [16] = experiment: Cytotoxicity against human PC-9 cells assessed as reduction in cell viability at 10 uM for 24 hrs by CCK-8 assay; assay type: toxicity, cell-based; details: pc-9, 24 h; summary of the method: as §1
PC-9 [17] = experiment: Immunomodulatory activity in human PC9 cells expressing PD-L1 co-cultured stimulated PMBC cells assessed as morphological changes at 1 uM measured after 48 hrs by phase-contrast microscopy; assay type: functional, cell-based
Summary of the method: (§5)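 PC9 or HCC827 cells (2×10^5/well, 24 h) were co-cultured with 2×10^6 PBMCs. Compound was added at 1 μM, and 1 h later PBMCs were stimulated with anti-CD3/anti-CD28 TransAct (1 μg/mL each). Controls were unstimulated PBMCs and untreated cancer cells. After 48 h, phase-contrast microscopy was used to look for junction disruption, nuclear swelling, vacuolization, cytosol shrinkage and membrane rupture.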

HaCaT [18] = experiment: Cytotoxicity against human HaCaT cells assessed as reduction in cell viability at 100 uM for 24 hrs by CCK-8 assay; assay type: toxicity, cell-based; summary of the method: as §1
HCC827 [19] = experiment: Cytotoxicity against human HCC827 cells assessed as reduction in cell viability at 10 uM for 24 hrs by CCK-8 assay; assay type: toxicity, cell-based; details: hcc827, 24 h; summary of the method: as §1
PC-9 [20] = experiment: Immunomodulatory activity in human PC9 cells expressing PD-L1 co-cultured stimulated PMBC cells assessed as IFN-gamma release level at 1 uM measured after 48 hr by ELISA; assay type: functional, cell-based; summary of the method: as §3
[21] = Cytotoxicity against human PBMC cells assessed as reduction in cell viability at 10 uM for 24 hrs by CCK-8 assay; assay type: toxicity, cell-based; summary of the method: as §1
PC-9 [22] = experiment: Immunomodulatory activity in human PC9 cells expressing PD-L1 co-cultured stimulated PMBC cells assessed as induction of apoptosis at 1 uM for 48 hr by Annexin V-FITC and propidium iodide based flow cytometry; assay type: functional, cell-based; summary of the method: as §4
HaCaT [23] = experiment: Cytotoxicity against human HaCaT cells assessed as reduction in cell viability at 10 uM for 48 hrs by CCK-8 assay; assay type: toxicity, cell-based; summary of the method: as §1
HaCaT [24] = experiment: Cytotoxicity against human HaCaT cells assessed as reduction in cell viability at 100 uM for 48 hrs by CCK-8 assay; assay type: toxicity, cell-based; summary of the method: as §1
PC-9 [25] = experiment: Immunomodulatory activity in human PC9 cells expressing PD-L1 assessed as morphological changes at 1 uM measured after 48 hrs by phase-contrast microscopy; assay type: functional, cell-based
HCC827 [26] = experiment: Immunomodulatory activity in human HCC827 cells expressing PD-L1 co-cultured stimulated PMBC cells assessed as morphological changes at 1 uM measured after 48 hrs by phase-contrast microscopy; assay type: functional, cell-based; summary of the method: as §5
PC-9 [27] = experiment: Cytotoxicity against human PC-9 cells assessed as reduction in cell viability at 100 uM for 48 hrs by CCK-8 assay; assay type: toxicity, cell-based; details: pc-9, 48 h; summary of the method: as §1
[28] = molecular target: T1, Programmed cell death protein 1/Programmed cell death 1 ligand 1; experiment: Inhibition of PD-1/PDL-1 (unknown origin) binding; assay type: protein-complex assay
[29] = molecular target: Programmed cell death 1 ligand 1 (Homo sapiens) (UniProt Q9NZQ7); experiment: Binding affinity to human PD-L1 expressing on exosomes assessed as decrease in […] intensity at 0.5 mM by STD-NMR spectroscopy
[30] = molecular target: Programmed cell death 1 ligand 1 (Homo sapiens) (UniProt Q9NZQ7); experiment: Binding affinity to human PD-L1 expressing on exosomes assessed as decrease in […] intensity at 0.5 mM by WL-NMR spectroscopy
[31] = Cytotoxicity against human PBMC cells assessed as reduction in cell viability at 100 uM for 24 hrs by CCK-8 assay; assay type: toxicity, cell-based; summary of the method: as §1

Work on `CC(C)(C)OC(=O)NCCNc1nc(OCc2ccccc2)nc(N2CCC[C@H]2C(=O)NCc2ccccc2)n1` yielded an IC50 [1] of over 5000 nM.

`Cc1c(COc2ncnc(NCCNS(C)(=O)=O)n2)cccc1-c1ccccc1` gave an IC50 [1] of 241 nM.

`COc1nc(NCCNC(C)=O)nc(OCc2cccc(-c3ccccc3)c2C)n1` gave an IC50 [1] of 1530 nM.

For `CC(=O)NCCNc1ncnc(OCc2cccc(-c3ccccc3)c2C)n1`, the Activity (HCC827 [2]) was “Non-Toxic”, the Activity (PC-9 [3]) was “Active” and the Activity (HaCaT [4]) was “Non-Toxic”. For the same molecule, the Tm [5] was 49 °C, the Activity [6] was “Non-Toxic” and the Activity (HCC827 [7]) was “Active”. The Activity [8] was “Toxic”, the Activity (HCC827 [9]) was “Toxic” and the Activity (PC-9 [10]) was “Non-Toxic”. For the same molecule, the Activity (HCC827 [11]) was “Active”, the Activity (PC-9 [12]) was “Toxic” and the Activity (HCC827 [13]) was “inactive”. For the same molecule, the Activity (HCC827 [14]) was “Active”, the Activity (HCC827 [15]) was “Toxic” and the Activity (PC-9 [16]) was “Non-Toxic”. The IC50 [1] was 115 nM, the Activity (PC-9 [17]) was “Active” and the Activity (HaCaT [18]) was “Toxic”. The Activity (HCC827 [19]) was “Non-Toxic”, the Activity (PC-9 [20]) was “Active” and the Activity [21] was “Non-Toxic”. The Activity (PC-9 [22]) was “Active”, the Activity (HaCaT [23]) was “Non-Toxic” and the Activity (HaCaT [24]) was “Toxic”. The Activity (PC-9 [25]) was “inactive”, the Activity (HCC827 [26]) was “Active” and the Activity (PC-9 [27]) was “Toxic”.

With `O=C(O)[C@@H]1CCCCN1Cc1ccc(OCc2cccc(-c3ccccc3)c2Br)c(Br)c1` the IC50 [28] was 15 nM.

Work on `COC(=O)[C@H](Cc1c[nH]cn1)Nc1nc(OCc2cccc(C#N)c2)nc(OCc2cccc(-c3ccccc3)c2C)n1` yielded an IC50 [1] of over 5000 nM.

Work on `CC(=O)NCCNc1nc(OCc2cccc(C#N)c2)nc(OCc2cccc(-c3ccccc3)c2C)n1` yielded an IC50 [1] of over 5000 nM.

`Cc1c(COc2ccc(CN[C@H](CO)C(=O)O)c(OCc3cncc(C#N)c3)n2)cccc1-c1ccccc1` gave an IC50 [28] of 12 nM.

`Cc1c(COc2ccc(CNCCO)n3cnnc23)cccc1-c1ccc2c(c1)OCCO2` showed an IC50 [28] of 92.3 nM.

With `COC(=O)[C@H](Cc1c[nH]cn1)Nc1ncnc(OCc2cccc(-c3ccccc3)c2C)n1` the Activity [29] was “Active” and the Activity [30] was “Active”.

Work on `COc1cc(C(=O)N2CCC3C(c4ccccc4)=CC=CC32)ccc1CNCCO` (configuration not stated) yielded an IC50 [28] of 132 nM.

In the case of `Cc1c(COc2ccc(CN3CCCC[C@H]3C(=O)NCCN)c(OCc3cccc(C#N)c3)c2)cccc1-c1ccccc1`, the IC50 [28] is reported as 9.1 nM.

Work on `CC(=O)NCCCNc1ncnc(OCc2cccc(-c3ccccc3)c2C)n1` yielded an IC50 [1] of 2150 nM.

Work on `Cc1c(COc2nc(N[C@@H](Cc3c[nH]cn3)C(=O)O)nc(OCc3cccc(C#N)c3)n2)cccc1-c1ccccc1` yielded an IC50 [1] of over 5000 nM.

`Cc1c(COc2ncnc(N[C@@H](Cc3c[nH]cn3)C(=O)O)n2)cccc1-c1ccccc1` gave an IC50 [1] of over 5000 nM.

`CC(=O)NCCNc1nc(O)nc(OCc2cccc(-c3ccccc3)c2C)n1` gave an IC50 [1] of over 5000 nM.

Work on `CC(=O)NCCNc1nc(C)nc(OCc2cccc(-c3ccccc3)c2C)n1` yielded an IC50 [1] of over 5000 nM.

In the case of `Cc1c(COc2ncnc(NCCS(N)(=O)=O)n2)cccc1-c1ccccc1`, the IC50 [1] is reported as 551 nM.

In the case of `COc1nc(OCc2cccc(-c3ccccc3)c2C)ccc1CNCCNC(C)=O`, the Activity (HCC827 [2]) is reported as “Non-Toxic”, the Activity (PC-9 [3]) is reported as “Active” and the Activity (HaCaT [4]) is reported as “Non-Toxic”. For the same molecule, the Tm [5] was 53 °C, the Activity [6] was “Non-Toxic” and the Activity (HCC827 [7]) was “Active”. The Activity [8] was “Toxic”, the Activity (HCC827 [9]) was “Toxic” and the Activity (PC-9 [10]) was “Non-Toxic”. The Activity [31] was “Toxic”, the Activity (HCC827 [11]) was “Active” and the Activity (PC-9 [12]) was “Toxic”. The Activity (HCC827 [13]) was “inactive”, the Activity (HCC827 [14]) was “Active” and the Activity (HCC827 [15]) was “Toxic”. The Activity (PC-9 [16]) was “Non-Toxic”, the Activity (PC-9 [17]) was “Active” and the Activity (HaCaT [18]) was “Toxic”. For the same molecule, the Activity (HCC827 [19]) was “Non-Toxic”, the Activity (PC-9 [20]) was “Active” and the Activity [21] was “Non-Toxic”. The Activity (PC-9 [22]) was “Active”, the Activity (HaCaT [23]) was “Non-Toxic” and the Activity (HaCaT [24]) was “Toxic”. The Activity (PC-9 [25]) was “inactive”, the Activity (HCC827 [26]) was “Active” and the Activity (PC-9 [27]) was “Toxic”.
